Assay results taken from ChEMBL document CHEMBL3102806, “1,2,4-Triazole/oxime hybrids as new strategy for nitric oxide donors: Synthesis, anti-inflammatory, ulceroginicity and antiproliferative activities” (Eur J Med Chem, 2014).

Key:
[1] = test system: Rattus norvegicus; experiment: Antiinflammatory activity in albino rat assessed as inhibition of carrageenan-induced paw edema at 0.28 mmol/kg, po administered 30 mins prior to carrageenan-challenge measured after 5 hrs relative to control; assay type: functional
Summary of the method: (§1)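 Male albino rats in groups of four were fasted 24 h with water allowed. Dosing was oral at 0.28 mmol/kg, suspended in 0.5% w/v CMC; controls got CMC alone. After 30 min, 0.1 ml of 1% carrageenan in saline went subplantar into the right hind paw and saline into the left. Paw thickness was read by caliper before and at 1–5 h. % inhibition = [(VR−VL)control−(VR−VL)treated]/(VR−VL)control ×100. Mean ± SEM, n = 4, one-way ANOVA vs control.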

[2] = test system: Rattus norvegicus; experiment: Antiinflammatory activity in albino rat assessed as inhibition of carrageenan-induced paw edema at 0.28 mmol/kg, po administered 30 mins prior to carrageenan-challenge measured after 4 hrs relative to control; assay type: functional; summary of the method: as §1
[3] = test system: Rattus norvegicus; experiment: Ulcerogenic activity in albino rat carrageenan-induced paw edema model assessed as ulcer index at 0.28 mmol/kg, po (reference value: 0.60 +/- 0.05); assay type: toxicity, organism-based; settings: in vivo
Summary of the method: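 Rats given the compound orally at 0.28 mmol/kg, suspended in 0.5% aqueous CMC; vehicle-only control, n = 4 per group. Gastric ulcers graded by area: I (<1 mm²), II (1–3 mm²), III (>3 mm²). Ulcer index = 1×(level I count) + 2×(level II) + 3×(level III). Mean ± SEM, one-way ANOVA versus control.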

[4] = test system: Rattus norvegicus; experiment: Antiinflammatory activity in albino rat assessed as inhibition of carrageenan-induced paw edema at 0.28 mmol/kg, po administered 30 mins prior to carrageenan-challenge measured after 2 hrs relative to control; assay type: functional; summary of the method: as §1
[5] = test system: Rattus norvegicus; experiment: Antiinflammatory activity in albino rat assessed as inhibition of carrageenan-induced paw edema at 0.28 mmol/kg, po administered 30 mins prior to carrageenan-challenge measured after 3 hrs relative to control; assay type: functional; summary of the method: as §1
[6] = test system: Rattus norvegicus; experiment: Antiinflammatory activity in albino rat assessed as inhibition of carrageenan-induced paw edema at 0.28 mmol/kg, po administered 30 mins prior to carrageenan-challenge measured after 1 hr relative to control; assay type: functional; summary of the method: as §1
[7] = Induction of nitric oxide release in phosphate buffer at 10^-4 M at pH 7.4 after 2 hrs by Griess colorimetric method in presence of N-acetylcysteine; assay type: physicochemical; settings: pH 7.4, 2 h, 100 µM
Summary of the method: (§2)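 Final drug concentration 10^-4 M, added from DMF into 1:1 50 mM phosphate buffer (pH 7.4)/MeOH containing 5 × 10^-4 M N-acetylcysteine, at 37 °C. Nitrite read with Griess reagent after 10 min at room temperature, absorbance at 546 nm. Calibration with sodium nitrite standards (10–80 nmol/ml). Reported as mol NO per mol, n = 4 reaction mixtures.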

[8] = Induction of nitric oxide release in phosphate buffer at 10^-4 M at pH 7.4 after 1 hr by Griess colorimetric method in presence of N-acetylcysteine; assay type: physicochemical; settings: pH 7.4, 1 h, 100 µM; summary of the method: as §2
[9] = Induction of nitric oxide release in HCl buffer at 10^-4 M at pH 1 after 1 hr by Griess colorimetric method in presence of N-acetylcysteine; assay type: physicochemical; settings: pH 1, 1 h, 100 µM
Summary of the method: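 Same Griess nitrite procedure at 10^-4 M final drug with N-acetylcysteine at 37 °C, but with 0.1 N HCl (pH 1) in place of the pH 7.4 phosphate buffer. Absorbance at 546 nm against a sodium nitrite calibration curve.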

[10] = Induction of nitric oxide release in phosphate buffer at 10^-4 M at pH 7.4 after 6 hrs by Griess colorimetric method in presence of N-acetylcysteine; assay type: physicochemical; settings: pH 7.4, 6 h, 100 µM; summary of the method: as §2
[11] = Induction of nitric oxide release in phosphate buffer at 10^-4 M at pH 7.4 after 3 hrs by Griess colorimetric method in presence of N-acetylcysteine; assay type: physicochemical; settings: pH 7.4, 3 h, 100 µM; summary of the method: as §2
[12] = Induction of nitric oxide release in phosphate buffer at 10^-4 M at pH 7.4 after 4 hrs by Griess colorimetric method in presence of N-acetylcysteine; assay type: physicochemical; settings: pH 7.4, 4 h, 100 µM; summary of the method: as §2
[13] = Induction of nitric oxide release in phosphate buffer at 10^-4 M at pH 7.4 after 5 hrs by Griess colorimetric method in presence of N-acetylcysteine; assay type: physicochemical; settings: pH 7.4, 5 h, 100 µM; summary of the method: as §2

| Activity [7] [mol/mol] | Activity [8] [mol/mol] | Activity [9] | Activity [10] [mol/mol] | Activity [11] [mol/mol] | Activity [12] [mol/mol] | Activity [13] [mol/mol] | Compound | inhibition in vivo at 280 µmol/kg [1] [%] | inhibition in vivo at 280 µmol/kg [2] [%] | UI [3] | inhibition in vivo at 280 µmol/kg [4] [%] | inhibition in vivo at 280 µmol/kg [5] [%] | inhibition in vivo at 280 µmol/kg [6] [%] |
| --- | --- | --- | --- | --- | --- | --- | --- | --- | --- | --- | --- | --- | --- |
|  |  |  |  |  |  |  | C=CCn1c(SCC(=O)Nc2ccc(C(C)=O)cc2)nnc1-c1ccccc1 | 63 | 70 | 9.3 | 52 | 54 | 48 |
|  |  |  |  |  |  |  | C=CCn1c(SCC(=O)Nc2ccc(C(C)=O)cc2)nnc1-c1ccc(OC)cc1 | 66 | 68 | 8.66 | 51 | 52 | 50 |
|  |  |  |  |  |  |  | C=CCn1c(SCC(=O)Nc2ccc(C(C)=O)cc2)nnc1-c1cc(OC)c(OC)c(OC)c1 | 64 | 68 | 6.49 | 54 | 55 | 48 |
|  |  |  |  |  |  |  | CCn1c(SCC(=O)Nc2ccc(C(C)=O)cc2)nnc1-c1ccccc1 | 66 | 69 | 7.12 | 53 | 56 | 50 |
|  |  |  |  |  |  |  | CCn1c(SCC(=O)Nc2ccc(C(C)=O)cc2)nnc1-c1ccc(OC)cc1 | 62 | 65 | 10.52 | 54 | 57 | 51 |
|  |  |  |  |  |  |  | CCn1c(SCC(=O)Nc2ccc(C(C)=O)cc2)nnc1-c1ccc(OC)c(OC)c1 | 66 | 69 | 3.6 | 59 | 62 | 56 |
|  |  |  |  |  |  |  | CCn1c(SCC(=O)Nc2ccc(C(C)=O)cc2)nnc1-c1cc(OC)c(OC)c(OC)c1 | 64 | 68 | 3.34 | 50 | 54 | 46 |
|  |  |  |  |  |  |  | CC(=O)c1ccc(NC(=O)CSc2nnc(-c3ccccc3)n2-c2ccccc2)cc1 | 63 | 67 | 3.38 | 49 | 62 | 41 |
|  |  |  |  |  |  |  | COc1ccc(-c2nnc(SCC(=O)Nc3ccc(C(C)=O)cc3)n2-c2ccccc2)cc1 | 60 | 63 | 5.53 | 42 | 58 | 29 |
|  |  |  |  |  |  |  | COc1cc(-c2nnc(SCC(=O)Nc3ccc(C(C)=O)cc3)n2-c2ccccc2)cc(OC)c1OC | 63 | 68 | 4.38 | 54 | 55 | 49 |
| 0.2 | 0.15 | Not Active | 0.15 | 0.22 | 0.24 | 0.16 | C=CCn1c(SCC(=O)Nc2ccc(/C(C)=N/O)cc2)nnc1-c1ccccc1 | 71 | 73 | 0.64 | 63 | 73 | 61 |
| 0.17 | 0.15 | Not Active | 0.16 | 0.23 | 0.32 | 0.23 | C=CCn1c(SCC(=O)Nc2ccc(/C(C)=N/O)cc2)nnc1-c1ccc(OC)cc1 | 72 | 75 | 2.69 | 59 | 63 | 54 |
| 0.17 | 0.11 | Not Active | 0.12 | 0.2 | 0.21 | 0.14 | CCn1c(SCC(=O)Nc2ccc(/C(C)=N/O)cc2)nnc1-c1ccccc1 | 66 | 77 | 1.18 | 57 | 65 | 54 |
| 0.2 | 0.16 | Not Active | 0.23 | 0.24 | 0.29 | 0.24 | CCn1c(SCC(=O)Nc2ccc(/C(C)=N/O)cc2)nnc1-c1ccc(OC)cc1 | 65 | 73 | 1.04 | 58 | 60 | 54 |
| 0.19 | 0.15 | Not Active | 0.32 | 0.25 | 0.43 | 0.36 | CCn1c(SCC(=O)Nc2ccc(/C(C)=N/O)cc2)nnc1-c1ccc(OC)c(OC)c1 | 73 | 75 | 3.43 | 65 | 66 | 53 |
| 0.13 | 0.12 | Not Active | 0.14 | 0.14 | 0.22 | 0.15 | CCn1c(SCC(=O)Nc2ccc(/C(C)=N/O)cc2)nnc1-c1cc(OC)c(OC)c(OC)c1 | 61 | 70 | 0.83 | 49 | 70 | 29 |
| 0.17 | 0.13 | Not Active | 0.23 | 0.24 | 0.29 | 0.24 | COc1ccc(-c2nnc(SCC(=O)Nc3ccc(/C(C)=N/O)cc3)n2-c2ccccc2)cc1 | 58 | 69 | 1.61 | 56 | 57 | 45 |
| 0.14 | 0.11 | Not Active | 0.14 | 0.16 | 0.25 | 0.15 | COc1cc(-c2nnc(SCC(=O)Nc3ccc(/C(C)=N/O)cc3)n2-c2ccccc2)cc(OC)c1OC | 70 | 75 | 2.21 | 62 | 66 | 59 |
|  |  |  |  |  |  |  | COc1ccc(-c2nnc(SCC(=O)Nc3ccc(C(C)=O)cc3)n2-c2ccccc2)cc1OC | 55 | 62 | 8.64 | 43 | 51 | 28 |
